Test results taken from publication PMC7203960 (ACS Omega, 2020).

Columns and labels:
[1] = Radical scavenging activity by DPPH method
Procedure, shortened: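 DPPH (1.6 mg in 50 mL DMSO), 1.5 mL, was mixed with 1.5 mL of test compound at 100 μg/mL. The mixture stood 45 min at ambient temperature in the dark, then absorbance was read at 517 nm. Blank DPPH solution served as control. Scavenging % was computed from control and sample absorbances, in triplicate.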

SW1990 = assay: CellTiter-Glo luminescent cell viability assay, SW1990; assay type: cell-based; conditions: Homo sapiens, SW1990, 72 h, read-out: IC50 SW1990
Procedure, shortened: (§1)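 AsPC1 and SW1990 human pancreatic cancer cells were obtained from ATCC and grown in RPMI with FBS, penicillin 100 IU/mL and streptomycin 100 μg/mL at 37 °C in 5% CO2. Compounds were made up as 100 mM DMSO stocks and diluted to 0.1 mM in sterile PBS. Cells were seeded at 1500 cells/well, held 24 h, then treated 72 h. Viability was read by CellTiter-Glo luminescence, in triplicate.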

[2] = CellTiter-Glo luminescent cell viability assay, non-cancerous cell line MRC5; assay type: cell-based; conditions: human, MRC5 cells (non-cancerous cell line)
Procedure, shortened: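 Test compounds were made up as 100 mM DMSO stocks and diluted to 0.1 mM in sterile PBS. Cells were seeded at 1500 cells/well in 384-well plates and held 24 h before 72 h exposure. Viability was read by CellTiter-Glo luminescence on a microplate reader.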

AsPC1 = assay: CellTiter-Glo luminescent cell viability assay, AsPC1; assay type: cell-based; conditions: Homo sapiens, ASPC1, 72 h, read-out: IC50 AsPC1
Procedure, shortened: as §1

O=C1O[C@H]([C@@H](O)CO)C(O)=C1O [AA, ascorbic acid]
% scavenging (DPPH) ([1]; 100 μg/mL, 45 min incubation, absorbance at 517 nm, triplicate): 88.75 ± 0.89% | IC50 ([1]; read-out: IC50 (DPPH radical scavenging), DPPH method): 170 µM

Nc1ccn([C@@H]2O[C@H](CO)[C@@H](O)C2(F)F)c(=O)n1 [gemcitabine]
IC50 (SW1990): 35.1 ± 1.78 µM | IC50 at 72 h [2]: 54.17 ± 0.2 µM | IC50 (AsPC1): 39.3 ± 4.44 µM
